Experimental data from different studies.
Each line is one published result; the experiments were not run side by side. In brackets after ≈: the same amount, converted by molar mass.

| Compound | tested on | assay | test system | conditions | measurement | result |
| --- | --- | --- | --- | --- | --- | --- |
| CN(C)CCC(c1cccnc1)n1c(=S)[nH]c2ccc(Cl)cc2c1=O (stereo not drawn) | Mycobacterium tuberculosis | microbial growth | H37RV | – | MIC90 | > 100 µM |
| CCCc1ccc(CNc2cc(-c3ccccn3)nc3nncn23)cc1 | Mycobacterium tuberculosis | microbial growth | H37RV | – | MIC | > 100 µM |
| N#Cc1ccc(NC(=N)CC(O)c2cc3c(F)cc(F)cc3c3cc(C(F)(F)F)ccc23)cc1 (stereo not drawn) | HepG2 | cell growth or viability, neutral red | – | 24 h | IC50 | > 25 µM |
| NC(=S)c1ccc(Cn2c(=S)[nH]c3ccc(Cl)cc3c2=O)cn1 | Mycobacterium tuberculosis | microbial growth | H37RV | – | MIC90 | > 100 µM |
| N=C(CC(O)c1cc2c(F)cc(F)cc2c2cc(C(F)(F)F)ccc12)Nc1ccc(Br)c(F)c1 (stereo not drawn) | HepG2 | cell growth or viability, neutral red | – | 24 h | IC50 | 28.2 µM |
| CCc1ccc(CCNc2cc(-c3ccccn3)nc3nnc(C4CC4)n23)cc1 | Mycobacterium tuberculosis | microbial growth | H37RV | – | MIC | 50 µM (≈ 19.2 µg/mL) |
| N=C(CC(O)c1cc2c(F)cc(F)cc2c2cc(C(F)(F)F)ccc12)Nc1cccc(F)c1 (stereo not drawn) | HepG2 | cell growth or viability, neutral red | – | 24 h | IC50 | 11.4 µM |
| COc1ccc(-c2cc(C(F)(F)F)c3c(N)c(C(=O)NC(C)C4CCCCC4)sc3n2)cc1 (stereo not drawn) | HepG2 | cell growth or viability | – | 72 h | IC50 | > 100 µM |
| CC(CNc1cc(-c2ccccn2)nc2nncn12)c1ccccc1 (stereo not drawn) | Mycobacterium tuberculosis | microbial growth | H37RV | – | IC90 | 35 µM |
| O=c1c2cc(Cl)ccc2[nH]c(=S)n1Cc1ccc(-c2nnn[nH]2)nc1 | Mycobacterium tuberculosis | microbial growth | H37RV | – | MIC90 | 87.4 µM (≈ 32.5 µg/mL) |
| N=C(CC(O)c1cc2c(F)cc(F)cc2c2cc(C(F)(F)F)ccc12)NC1CC(F)(F)C1 (stereo not drawn) | HepG2 | cell growth or viability, neutral red | – | 24 h | IC50 | 7.2 µM |
| CCC(NC(=O)c1sc2nc(-c3ccc(OC)cc3)cc(C(F)(F)F)c2c1N)c1ccccc1 (stereo not drawn) | HepG2 | cell growth or viability | – | 72 h | IC50 | > 100 µM |
| O=c1c2ccccc2[se]n1-c1ccccc1 | Trypanosoma cruzi | parasite growth | Vero | 72 h, intracellular, amastigote | EC50 | 3.72 µM |
| COc1ccc(-c2cc(C(F)(F)F)c3c(N)c(C(=O)Nc4ccc(C)cc4C)sc3n2)cc1 | HepG2 | cell growth or viability | – | 72 h | IC50 | > 100 µM |
| COc1ccc(CCNc2cc(-c3ccccn3)nc3cc(Br)nn23)cc1 | Mycobacterium tuberculosis | microbial growth | H37RV | – | MIC | 23 µM (≈ 9.76 µg/mL) |
| COC1CN(C(=O)c2sc3ncccc3c2N)C1 | Mycobacterium tuberculosis | microbial growth | H37RV | – | IC50 | > 100 µM |
| NC(=O)c1cc2[nH]c(=S)n(Cc3cccnc3)c(=O)c2cc1Cl | Mycobacterium tuberculosis | microbial growth | H37RV | – | MIC90 | 7.1 µM (≈ 2.46 µg/mL) |
| Cc1cccc(NC(=O)c2sc3nc(-c4ccco4)cc(C(F)(F)F)c3c2N)c1C | HepG2 | cell growth or viability | – | 72 h | IC50 | > 100 µM |
| O=c1c2cc(Cl)ccc2[nH]c(=S)n1Cc1ccc(-c2ccccc2)nc1 | Mycobacterium tuberculosis | microbial growth | H37RV | – | MIC90 | > 100 µM |
| c1ccc(CCOc2cc(-c3ccccn3)nc3nncn23)cc1 | Mycobacterium tuberculosis | microbial growth | H37RV | – | MIC | > 100 µM |
| Cc1cccc(NC(=O)c2sc3nc(-c4cccs4)cc(C(F)(F)F)c3c2N)c1C | HepG2 | cell growth or viability | – | 72 h | IC50 | > 100 µM |
| CC(C)C(=O)OCc1cc2[nH]c(=S)n(Cc3cncc(C(N)=S)c3)c(=O)c2cc1Cl | Mycobacterium tuberculosis | microbial growth | H37RV | – | MIC90 | 18 µM (≈ 8.33 µg/mL) |
| COc1ccc(-c2cc(C(F)(F)F)c3c(N)c(C(=O)NCc4ccccc4)sc3n2)cc1 | Mycobacterium tuberculosis | microbial growth | H37RV | – | IC50 | > 100 µM |
| NC(=S)c1cncc(Cn2c(=S)[nH]c3ccc(Cl)cc3c2=O)c1 | Mycobacterium tuberculosis | microbial growth | H37RV | – | MIC90 | > 100 µM |
| Cc1cc(F)cc(C)c1NC(=N)CC(O)c1cc2c(F)cc(F)cc2c2cc(C(F)(F)F)ccc12 (stereo not drawn) | HepG2 | cell growth or viability, neutral red | – | 24 h | IC50 | 6.3 µM |
| O=c1c2cc(Cl)ccc2[nH]c(=S)n1Cc1ccc(-c2cscn2)nc1 | Mycobacterium tuberculosis | microbial growth | H37RV | – | MIC90 | > 100 µM |
| COc1ccc(-c2cc(C(F)(F)F)c3c(N)c(C(=O)N4CCCCC4)sc3n2)cc1 | HepG2 | cell growth or viability | – | 72 h | IC50 | > 100 µM |
